Tests used:
[1] = Permeability across human Caco2 cell membrane; assay type: ADME, cell-based; settings: Caco-2, read-out: permeability
[2] = Metabolic stability in mouse hepatic microsomes assessed as compound metabolism after 20 mins; assay type: ADME; settings: liver microsomes, read-out: Drug metabolism
Summary of the method: (§1)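 Compound was incubated for 20 min with human or mouse hepatic microsomal fraction. % liability is the disappearance of parent compound at the end of the incubation.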

[3] = Metabolic stability in human hepatic microsomes assessed as compound metabolism after 20 mins; assay type: ADME; settings: liver microsomes, read-out: Drug metabolism; summary of the method: as §1
Mus musculus = assay: Antihyperlipidemic activity in C57BL/6J mouse assessed as inhibition of rise in plasma triglyceride level at 1 mg/kg, po administered 1 hr before lipid challenge; assay type: functional
Summary of the method: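 Fasted male C57Bl/6J mice (n = 10/group) were dosed orally at 1 mg/kg in 0.5% methylcellulose/1% DMSO (10 mL/kg), 1 h before a 100 µL corn oil or water bolus. Blood was taken by intracardiac puncture under isoflurane 1 h after the challenge, and plasma triglycerides were measured with a commercial kit. Inhibition of the TG rise was assessed against vehicle by one-way ANOVA with Dunnett test.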

[4] = Plasma concentration in C57BL/6J mouse at 1 mg/kg, po administered 1 hr before lipid challenge measured after 1 hr post dose; assay type: ADME, organism-based; set-up: dose 1 mg/kg, route oral
[5] = biological target: T1, Diacylglycerol O-acyltransferase 1 (Homo sapiens, UniProt O75907); assay: Inhibition of human recombinant DGAT1 expressed in baculovirus infected Sf9 cells after 60 mins by scintillation counting method
T1 sequence (O75907 whole entry): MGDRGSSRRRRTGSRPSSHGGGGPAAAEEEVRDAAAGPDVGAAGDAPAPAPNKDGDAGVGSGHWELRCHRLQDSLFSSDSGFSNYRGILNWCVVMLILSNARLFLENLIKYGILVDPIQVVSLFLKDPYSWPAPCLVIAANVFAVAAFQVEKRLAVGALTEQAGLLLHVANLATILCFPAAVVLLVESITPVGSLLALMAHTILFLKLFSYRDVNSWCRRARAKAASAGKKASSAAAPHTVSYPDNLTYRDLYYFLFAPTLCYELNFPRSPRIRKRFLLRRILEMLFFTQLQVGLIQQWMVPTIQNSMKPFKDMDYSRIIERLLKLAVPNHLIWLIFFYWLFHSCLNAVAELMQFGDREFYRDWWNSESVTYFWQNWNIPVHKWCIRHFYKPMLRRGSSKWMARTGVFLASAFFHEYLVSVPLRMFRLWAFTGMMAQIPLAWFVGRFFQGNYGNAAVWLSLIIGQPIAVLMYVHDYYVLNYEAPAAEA

For `O=C(O)C[C@H]1CC[C@H](c2ccc(C(=O)Nc3nnc(Cc4ccccc4)s3)cc2)CC1`, the Papp [1] was 11.2 ×10⁻⁶ cm/s, the metabolised at 20 min [2] was 5% and the metabolised at 20 min [3] was 0%. For the same compound, the inhibition in vivo at 1 mg/kg (Mus musculus) was 95% and the concentration at 1 h [4] was 79.1 ng/mL.
Work on `CC(C)[C@H](NC(=O)c1ccc(-c2ccc(Nc3nnc(Cc4ccccc4)s3)cc2)cc1)C(=O)O` yielded a Papp [1] of 0.04 ×10⁻⁶ cm/s.
For `O=C(O)C[C@H]1CC[C@H](c2ccc(C(=O)Nc3nnc(Cc4ccccc4F)s3)cc2)CC1`, the Papp [1] was 7.5 ×10⁻⁶ cm/s, the metabolised at 20 min [2] was 4% and the metabolised at 20 min [3] was 0%. It also gave an inhibition in vivo at 1 mg/kg (Mus musculus) of 120%.
`O=C(O)C[C@H]1CC[C@H](c2ccc(C(=O)Nc3nnc(Cc4cccc(F)c4)s3)cc2)CC1` showed a Papp [1] of 12 ×10⁻⁶ cm/s, a metabolised at 20 min [2] of 10% and a metabolised at 20 min [3] of 1%. It also gave an inhibition in vivo at 1 mg/kg (Mus musculus) of 107%.
Compound `CN(C(=O)c1ccc([C@H]2CC[C@H](CC(=O)O)CC2)cc1)c1nnc(Cc2ccccc2)s1` has an IC50 [5] of over 10 µM.
Compound `CS(=O)(=O)c1nnc(NC(=O)c2ccc([C@H]3CC[C@H](CC(=O)O)CC3)cc2)s1` has an IC50 [5] of over 10 µM.
Compound `O=C(O)CC1CCC(c2ccc(Nc3nnc(Cc4ccccc4)s3)cc2)CC1` (mixture of isomers) has an IC50 [5] of over 10 µM.
With `O=C(O)C[C@H]1CC[C@H](c2ccc(C(=O)Nc3nnc(Cc4cccc(Cl)c4)s3)cc2)CC1` the Papp [1] was 8 ×10⁻⁶ cm/s, the metabolised at 20 min [2] was 14% and the metabolised at 20 min [3] was 6%. The inhibition in vivo at 1 mg/kg (Mus musculus) was 101%.

Source: ChEMBL document CHEMBL2010778, “Thiadiazoles as new inhibitors of diacylglycerol acyltransferase type 1” (Bioorg Med Chem Lett, 2012)
